For 10 compounds, Ki, LD50 and IC50 results are on record in ChEMBL document CHEMBL1129073, “Metabolically programmed polyamine analogue antidiarrheals” (J Med Chem, 1996).

Series [1] deals with L1210. Description: In vitro inhibition of uptake [3H]-spermidine in L1210 (murine leukemia) cells. It counts as functional, cell-based, Mus musculus.
For series [2], the system named is L1210. Description: Ability to competitively inhibit uptake of radiolabeled spermidine in L1210 cells. The class given is functional, cell-based, Mus musculus. Put shortly: (§1)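 Murine L1210 leukemia cells in RPMI-1640 with 10% FBS and 1 mM aminoguanidine. Pellets washed in cold medium containing 1 mM SPD, dissolved in NaOH, scintillation counted. Ki from Lineweaver–Burke plots; Km(SPD) 2.1 μM; mean of ≥3 experiments.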

The nature of series [3]: Effect of Chronic compound treatment on polyamine homeostasis in mouse kidney (native[N+]) at total dose of 100 mg/kg. It counts as ADME, organism-based. Further details: dose 100 mg/kg. As to conditions: in vivo. The method in brief: (§2)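 Groups of three female CD-1 mice were given 20 mg/kg/day as a single daily ip injection for 5 days (total 100 mg/kg, 215.3 μmol/kg). Mice were sacrificed 24 h after the last dose. Liver and kidney perchloric acid extracts were dansylated and run on HPLC, quantified against calibration curves. [N+] equivalents = 2[diamine] + 3[triamine] + 4[tetraamine], in nequiv/g wet weight, ±SD.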

The nature of series [4]: Acute toxicity was assessed after ip administration of a single dose of 325 mg/kg to a group of 5 female CD-1 mice. It counts as organism-based. Further details: dose 325 mg/kg, route intraperitoneal. Particulars: CD-1, mouse, in vivo.
Series [5] has as its system L1210. The series can be described thus: Growth inhibitory activity of compound on L1210 cells after 96 hours. The class given is functional, cell-based. As to conditions: Mus musculus, L1210, 96 h. The method in brief: (§3)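 Murine L1210 leukemia cells were kept in log-phase suspension in RPMI-1640 with 10% FBS, 2% HEPES-MOPS, 1 mM aminoguanidine and 1 mM L-glutamine at 37 °C under 5% CO₂. They were dosed at 0.5–1.0 × 10⁵ cells/mL with analogue in sterile water, 0.2 μm filtered. For the 96 h value, cells were reseeded at 48 h. Cells were counted electronically. IC50 is the concentration giving 50% of control growth, net of the inoculum.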

The nature of series [6]: Effect of Chronic compound treatment on polyamine homeostasis in mouse liver (native[N+]) total dose of 100 mg/kg. The class given is ADME, organism-based. Further details: dose 100 mg/kg. As to conditions: in vivo. Put shortly:
as §2

Series [7] relates to L1210. Description: Growth inhibitory activity of compound on L1210 cells after 48 hours. It counts as functional, cell-based. Particulars: Mus musculus, L1210, 48 h. The method in brief: as §3
Series [8] is described as follows: Effect of Chronic compound treatment on polyamine homeostasis in mouse liver(total[N+]) total dose of 100 mg/kg. It counts as ADME, organism-based. Further details: dose 100 mg/kg. Particulars: in vivo. Put shortly:
as §2

Series [9] in a line: Effect of Chronic compound treatment on polyamine homeostasis in mouse kidney (total[N+]) at total dose of 100 mg/kg. The class given is ADME, organism-based. Further details: dose 100 mg/kg. As to conditions: in vivo. Put shortly: as §2
In series [10] the test system is L1210. Description: Ability to competitively inhibit radioligand spermidine transport in L1210 cells. It counts as functional, cell-based, Mus musculus. The method in brief:
as §1

Series [11] is described as follows: Effect of Chronic compound treatment on polyamine homeostasis in mouse liver (native[N+]) at total dose of 90 mg/kg. It counts as ADME, organism-based. Further details: dose 90 mg/kg. As to conditions: in vivo. Put shortly:
(§4)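 Groups of three female CD-1 mice were dosed at 15 mg/kg/day for 6 days (total 90 mg/kg, 208.3 μmol/kg). Mice were sacrificed 1 day after the final dose. Liver and kidney perchloric acid extracts were dansylated and analysed by HPLC against calibration standards. [N+] equivalents = 2[diamine] + 3[triamine] + 4[tetraamine], in nequiv/g wet weight, ±SD.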

The nature of series [12]: Effect of Chronic compound treatment on polyamine homeostasis in mouse liver(total[N+]) at total dose of 90 mg/kg. It counts as ADME, organism-based. Further details: dose 90 mg/kg. Particulars: in vivo. The method in brief: as §4
A short description of series [13]: Effect of Chronic compound treatment on polyamine homeostasis in mouse kidney (native[N+]) at total dose of 90 mg/kg. It counts as ADME, organism-based. Further details: dose 90 mg/kg. Particulars: in vivo. The method in brief:
as §4

The next series deals with L1210 (Mus musculus). The series can be described thus: Growth inhibitory activity of compound on L1210 cells after 96 hours. As to conditions: L1210, 96 h.

For `C(CCNCCC1CCNCC1)CNCCC1CCNCC1`, the Ki (usually a measure of affinity in units of concentration, obtained from inhibition or displacement) in the series on L1210 [1] was 18100 nM.

The compound `CCNCCCCNC1CCC(NCCCCNCC)CC1` (stereo unspecified) yielded an inhibitory constant (Ki) in the series on L1210 [1] of 3500 nM.

Consider `C(CCNCCCCNC12CC3CC(CC(C3)C1)C2)CNCCCCNC12CC3CC(CC(C3)C1)C2`, for which, in the series on L1210 [2], the Ki is 2000 nM.

In turn, `C(CNC1CCNCC1)CNC1CCNCC1` gave a Ki with L1210 [1] of 60500 nM.

As for `CCNCCC(O)CNCCCCNCC(O)CCNCC` (stereo unspecified), the LD50 (commonly the dose expected to kill half of the subjects tested) in series [3] came to 3251 mg/kg; in [4] it was 325 mg/kg; in series [6], 6118 mg/kg; in series [8] it was 6706 mg/kg; in [9], 5427 mg/kg. For the same compound, the IC50 (in general, the concentration that gives 50% inhibition) in the series with L1210 [5] was determined as 50 nM; in the series with L1210 [7], 600 nM. In the series on L1210 [10], this compound returned a Ki of 1800 nM.

Compound `c1cc(CNCCCCNCc2ccncc2)ccn1` registered a Ki in the series with L1210 [1] above 500000 nM.

On to `CCNCCCNCCCNCCCNCC` [BIS(ETHYL)NORSPERMINE], for which, in series [4], the LD50 was found to be 325 mg/kg.

`c1cc(NCCCNc2ccncc2)ccn1` registered a Ki in the series with L1210 [1] above 500000 nM.

As for `CCNCCCCNCCCCNCCCCNCC` [DIETHYLHOMOSPERMINE], the LD50 turned out to be 325 mg/kg in [4], 5506 mg/kg in series [11], 7806 mg/kg in [12] and 1560 mg/kg in [13]. Further, in the series with L1210 (Mus musculus), the IC50 amounted to 50 nM.

In the series with L1210 [1], `CCNCCCNC1CCC(NCCCNCC)CC1` (stereo unspecified) displayed a Ki of 7900 nM.
